Broadly, the IC50 is the concentration at which inhibition is half-maximal. Higher therefore signals weaker potency in that assay.

The test system of one assay is HT-29. In words: Antiproliferative activity against human HT-29 cells after 72 hrs by methylene blue assay. It is filed as functional, cell-based. The conditions noted are these: HT-29, 72 h. An outline of the steps:
(§1)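 Lines kept in RPMI-1640 with 5% fetal bovine serum. Log-phase cells seeded at 5000 cells/mL/well in 24-well plates, then exposed to compound.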

A short description of assay [1]: Antiproliferative activity against human KB-VIN10 cells over-expressing P-gp 170/MDR1 after 72 hrs by methylene blue assay. It is filed as functional, cell-based. The conditions noted are these: KB-VIN10, 72 h. The method in brief: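 KB-VIN10 is a P-gp 170/MDR1-overexpressing subline derived from KB by continuous exposure to rising vincristine. It is maintained in growth medium with 10 nM vincristine. Log-phase cells seeded at 5000 cells/mL/well in 24-well plates before compound exposure.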

In another assay the test system is MKN-45. The experiment in a line: Antiproliferative activity against human MKN45 cells after 72 hrs by methylene blue assay. It is filed as functional, cell-based. The conditions noted are these: MKN-45, 72 h. The method in brief:
as §1

The next assay deals with KB. In words: Antiproliferative activity against human KB cells after 72 hrs by methylene blue assay. It is filed as functional, cell-based. An outline of the steps: as §1
The next assay concerns NCI-H460. In words: Antiproliferative activity against human H460 cells after 72 hrs by methylene blue assay. Particulars: NCI-H460, 72 h. It is filed as functional, cell-based. An outline of the steps:
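Log-phase cells seeded at 5000 cells/mL/well in 24-well plates, then exposed to compound.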

The nature of assay [2]: Inhibition of tubulin polymerization. The method in brief:
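Bovine brain MAP-rich tubulin, 4 mg/mL in 100 mM PIPES (pH 6.9), 2 mM MgCl₂, 1 mM GTP, […] per well, with test compound or 2% (v/v) DMSO control. Turbidity read at 350 nm, 37 °C, every 30 s for 30 min.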

Assay [3] can be described thus: Inhibition of bovine brain tubulin polymerization after 30 mins by turbidimetry analysis.
The species entered for the next assay is Bos taurus. In words: Displacement of [3H]colchicine from biotin-labeled bovine brain tubulin at 5 uM after 2 hrs by liquid scintillation counter.

Each structure is given as a SMILES string. Bounds are passed on as bounds.

For the molecule `COc1cc2c(c(OC)c1OC)-c1ccc(OC)c(=O)cc1[C@@H](NC(C)=O)CC2` [COLCHICINE], the IC50 came to 15 nM in the assay on HT-29, 121 nM in assay [1], 12 nM in the assay on MKN-45 and 10 nM in the assay on KB.
For the molecule `COc1cc2c(ccn2-c2cccc3ncccc23)c(OC)c1OC`, the IC50 in the assay with NCI-H460 was 955 nM; with HT-29, 921 nM; in assay [1] it was 535 nM; in the assay with MKN-45, 682 nM; with KB, 900 nM.
The matching figures for `COc1cc2c(ccn2-c2ccc3ncncc3c2)c(OC)c1OC`: 7520 nM, 8140 nM, 3450 nM, 4310 nM and 7950 nM.
`COc1ccc2ccc3cc(OC)c(OC)c(OC)c3c2c1` had an IC50 in assay [2] greater than 40000 nM.
As for `COc1ccc2c(-n3ccc4c(OC)c(OC)c(OC)cc43)cn(C)c2c1`, the IC50 is 81 nM with NCI-H460; 81 nM in the assay with HT-29; 40 nM in assay [1]; 59 nM in the assay with MKN-45; 85 nM in the assay with KB.
Take `COc1ccc2nc(-n3ccc4c(OC)c(OC)c(OC)cc43)ccc2c1`: the IC50 in the assay on NCI-H460 came out at 6170 nM; in the assay on HT-29, 3650 nM; in assay [1], 9110 nM; in the assay on MKN-45, 11500 nM; in the assay with KB, 7370 nM.
The matching figures for `COc1cc2c(ccn2-c2ccc(N(C)C)cc2)c(OC)c1OC`: 172 nM, 148 nM, 63 nM, 105 nM and 148 nM.
As to `COc1ccc(-n2ccc3c(OC)c(OC)c(OC)cc32)cc1N`, the IC50 with NCI-H460 is 2390 nM; in the assay with HT-29, 4150 nM; in assay [1], 1380 nM; in the assay with MKN-45, 1540 nM; in the assay on KB, 3250 nM.
For `COc1cc2c(ccn2-c2ccc3ncccc3c2)c(OC)c1OC`, the IC50 in the assay with NCI-H460 was determined as 31 nM; in the assay with HT-29 it was 34 nM; in assay [3], 2700 nM; in assay [1], 11 nM; in the assay on MKN-45, 24 nM; in the assay with KB, 18 nM. The molecule further yielded an Activity in the assay listed under Bos taurus of 72%.
As to `COc1cc2c(ccn2-c2ccc3c(ccn3C)c2)c(OC)c1OC`, the IC50 is 76 nM with NCI-H460; 74 nM in the assay on HT-29; 2700 nM in assay [3]; 53 nM in assay [1]; 40 nM with MKN-45; 73 nM in the assay with KB. Also, the Activity in the assay filed under Bos taurus came out at 65%.
Consider `COc1ccc(-n2ccc3c(OC)c(OC)c(OC)cc32)c(N)c1`, for which the IC50 was found to be 96 nM in the assay with NCI-H460; 101 nM in the assay on HT-29; 4700 nM in assay [3]; 50 nM in assay [1]; 49 nM in the assay on MKN-45; 102 nM in the assay with KB. For the same molecule, the Activity in the assay filed under Bos taurus was found to be 44%.
For `COc1ccc(/C=C\c2cc(OC)c(OC)c(OC)c2)cc1O` [COMBRETASTATIN A4], the IC50 in the assay on NCI-H460 was determined as 2.3 nM; in the assay with HT-29, 94 nM; in assay [1], 0.7 nM; in the assay with MKN-45, 4.8 nM; in the assay on KB, 2 nM. The Activity in the assay listed under Bos taurus worked out at 97%.
On to `COc1cc2c(ccn2-c2cccc3c2ccn3C)c(OC)c1OC`, for which the IC50 in the assay with NCI-H460 was found to be 49 nM; with HT-29, 44 nM; in assay [3], 1700 nM; in assay [1], 25 nM; in the assay on MKN-45, 40 nM; with KB, 32 nM. In addition, the Activity in the assay filed under Bos taurus stood at 83%.
As for `COc1ccc(-n2ccc3c(OC)c(OC)c(OC)cc32)cc1O`, the IC50 in the assay with NCI-H460 came to 737 nM; in the assay on HT-29 it was 6400 nM; in assay [1] it was 68 nM; in the assay on MKN-45, 5900 nM; in the assay on KB it was 131 nM.
Turning to `COc1ccc(-n2ccc3c(OC)c(OC)c(OC)cc32)cc1`, the IC50 is 198 nM with NCI-H460; 179 nM in the assay with HT-29; 135 nM in assay [1]; 145 nM with MKN-45; 186 nM with KB.
Turning to `COc1cc2c(ccn2-c2ccc3occc3c2)c(OC)c1OC`, the IC50 with NCI-H460 turned out to be 690 nM; in the assay on HT-29 it was 646 nM; in assay [1], 265 nM; with MKN-45, 322 nM; with KB, 537 nM.
Regarding `COc1cc2c(ccn2-c2ccnc3ccccc23)c(OC)c1OC`, the IC50 with NCI-H460 was 318 nM; in the assay on HT-29, 329 nM; in assay [1], 130 nM; in the assay on MKN-45, 197 nM; in the assay with KB, 216 nM.

The values above are taken from ChEMBL document CHEMBL1817604, “Synthesis and biological evaluation of 1-(4'-Indolyl and 6'-Quinolinyl) indoles as a new class of potent anticancer agents” (Eur J Med Chem, 2011).
